Laboratory results reported in paper PMC7854864 (Cell chemical biology, 2020).
Values belong to the compound of their own block, whether it stands above or below them.

Key:
[1] = tested on: MYC transcriptional activity; assay: MYC luciferase reporter assay in HEK293T cells; type: cell-based, human; conditions: for activity in MYC luciferase reporter assay: dose response, Table S4
Method in brief: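 HEK293T cells (DMEM, 10% FBS) seeded at 35,000/well and transfected with Lipofectamine 2000 (complexes formed 25 min at room temperature). Reporter: firefly luciferase driven by TATA box plus tandem E-box repeats; negative control lacked response elements. Cells treated with DMSO or test compound (50 μM screen, or dose series) for 24 h. Firefly and Renilla read; blank subtracted, Firefly:Renilla calculated per well, then normalised to vehicle. n=3.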

endogenous c-MYC = endogenous c-MYC (Homo sapiens, UniProt P01106); assay: EN4-alkyne-4 enrichment of endogenous MYC in cells; type: cell-based; conditions: 231MFP cells, 50 μM, 4 h, in situ
Method in brief: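 231MFP cells at 70% confluency exposed in situ to DMSO or 50 μM alkyne probe for 4 h. Cells lysed by sonication and lysates normalised to 3.2 mg/mL. Probe-labelled proteins conjugated by CuAAC and pulled down. c-MYC in the pulldown detected by blotting; input c-MYC and vinculin also shown. n=3 biological replicates, quantified.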

[2] = target: purified recombinant human MYC/MAX complex (Homo sapiens, UniProt P01106); assay: MYC/MAX in vitro DNA binding to E-box consensus sequence; type: biochemical
Method in brief: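 Human full-length c-MYC (0.2 μg) was pre-incubated for 30 min at 37 °C with DMSO or test compound diluted from 50 mM DMSO stock into dPBS. MAX (0.2 μg) was then added, and the mixture was transferred to wells coated with the E-box consensus sequence for 1 h binding. Bound complex was detected with primary and secondary antibodies following a commercial transcription-factor kit protocol. IC50 was derived from the dose-response.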

[3] = target: pure human MYC C171Y mutant protein (Homo sapiens, UniProt P01106, C186Y); assay: Gel-based ABPP with pure C171Y mutant MYC protein; type: binding; conditions: 50 μM, 2 h, 37°C
Method in brief: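 Pure human wild-type and C171Y MYC (0.3 μg in 50 μl PBS) labelled directly with alkyne probe (50 μM) for 2 h at 37 °C. Rhodamine-azide (1 μM final) attached by CuAAC, 1 h at room temperature. Samples run on reducing SDS/PAGE (4–20% gels), fixed in acetic acid/ethanol, and imaged by in-gel rhodamine fluorescence; silver stain used for loading.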

[4] = target: C171Y mutant MYC protein (with MAX) (Homo sapiens, UniProt P01106, C186Y); assay: MYC/MAX in vitro DNA binding with C171Y mutant MYC; type: biochemical; conditions: 50 μM
Method in brief: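 Plate-based assay adapted from a c-Myc transcription factor kit. Test compound (50 μM; diluted from 50 mM DMSO stock into dPBS) or DMSO pre-incubated with 0.2 μg pure full-length wild-type or C171Y MYC for 30 min at 37 °C. Then 0.2 μg MAX added and the mixture bound to wells coated with the E-box consensus sequence for 1 h. Bound complex detected with primary and secondary antibodies.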

C171Y FLAG-MYC = assay: MYC luciferase reporter in HEK293T cells expressing C171Y versus WT FLAG-MYC; type: cell-based, human; conditions: 50 μM, 24 h
Method in brief: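 HEK293T cells seeded at 35,000/well and co-transfected with the MYC E-box luciferase reporter plus 1 μg/well FLAG-eGFP, FLAG-wild-type or FLAG-C171Y c-MYC plasmid (site-directed mutant), using Lipofectamine 2000 at 3:1 to DNA. Treated with DMSO or 50 μM test compound for 24 h. Blank-subtracted Firefly:Renilla expressed relative to DMSO set to 1; FLAG expression checked by Western blot.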

[5] = tested on: MYC transcriptional activity; assay: MYC luciferase reporter upon JUN knockdown; type: cell-based, human; conditions: HEK293T, siJUN, 24 h
pure human MYC protein = pure human MYC protein (Homo sapiens, UniProt P01106); assay: Gel-based ABPP with pure MYC protein; type: binding; conditions: pre-incubation 30 min 37°C, then EN4-alkyne-2 50 μM 2 h
Method in brief: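 Pure human full-length MYC (0.3 μg in 50 μl PBS) pre-treated with DMSO or test compound for 30 min at 37 °C, then labelled with alkyne probe (50 μM) for 2 h at 37 °C. Rhodamine-azide (1 μM final) attached by CuAAC, 1 h at room temperature. Samples heated at 90 °C for 5 min in reducing Laemmli buffer, run on 4–20% gels, fixed, and read by in-gel fluorescence; silver stain used for loading.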

MYC = MYC (Homo sapiens, UniProt P01106); assay: Cellular thermal shift assay; type: cell-based; conditions: 231MFP cells, 50 μM, 2 h
Method in brief: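 231MFP cells (L15, 10% FBS, 37 °C, 0% CO2) at 80% confluence were exposed to test compound or DMSO at 50 μM for 120 min. They were then resuspended in PBS with protease inhibitors, still containing compound or DMSO, and heated for 3 min at eight temperatures (37.0–58.0 °C). After 3 min at 25 °C, cells were freeze-thaw lysed and spun at 20,000 g. Soluble c-MYC, MAX and GAPDH were measured by Western blot densitometry, relative to DMSO.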

MAX = MAX (Homo sapiens, UniProt P61244); assay: Cellular thermal shift assay; type: cell-based; conditions: 231MFP cells, 50 μM, 2 h
Method in brief: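 231MFP cells at 80% confluence treated with DMSO or 50 μM test compound for 120 min, then resuspended in PBS with protease inhibitors and compound or DMSO kept present. Aliquots heated 3 min at eight temperatures (37.0–58.0 °C), held 3 min at 25 °C, lysed by three liquid-nitrogen freeze-thaw cycles and spun 20,000 g, 20 min, 4 °C. Soluble MAX measured by Western blot with GAPDH as loading control; band intensity quantified.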

pure human c-JUN protein = pure human c-JUN protein (Homo sapiens, UniProt P05412); assay: Gel-based ABPP with pure JUN protein; type: binding; conditions: Fig. S3b
Method in brief: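 Recombinant pure human c-JUN (0.1 μg) was pretreated with DMSO or test compound in 25 μl PBS for 1 h at 37 °C. It was then labeled with 200 nM IA-rhodamine for 1 h at room temperature. Samples were denatured in reducing Laemmli buffer at 90 °C for 5 min, separated on 4–20% SDS/PAGE gels, fixed, and read by in-gel fluorescence.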

MYC target genes = assay: RNA sequencing of EN4-treated 231MFP cells; type: cell-based, human; conditions: 50 μM, 24 h
Method in brief: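 231MFP cells seeded in 6 cm dishes and treated with DMSO or 50 μM test compound for 24 h before RNA sequencing. Transcript changes reported as log₂ fold change of treated versus DMSO controls.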

[6] = tested on: CDK2, CDC25A and MYC protein levels; assay: Western blotting of MYC transcriptional targets in 231MFP cells; type: cell-based, human; conditions: 50 μM, 36 h
Method in brief: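 231MFP cells treated with DMSO or 50 μM test compound for 36 h, with medium and treatment replenished at 24 h. CDK2, CDC25A and MYC levels measured by Western blot with vinculin as loading control. n=3 biological replicates; blots quantified; unpaired two-tailed t-test.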

[7] = tested on: 231MFP breast cancer cells; assay: 231MFP cell proliferation; type: cell-based, human; conditions: 50 μM, daily treatment, 72 h
Method in brief: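 231MFP cells (L15, 10% FBS, 37 °C, 0% CO2) seeded at 15,000/well in serum-containing L-15. Treated the next day with DMSO or test compound, with media and compound replaced daily for 72 h. Wells fixed and stained with 10% formalin plus Hoechst 33342 for 15 min at room temperature in the dark, washed and imaged. Reported as percent proliferation versus DMSO; unpaired two-tailed t-test.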

[8] = tested on: MYC-transformed mammary epithelial MCF10A cells; assay: Serum-free cell survival, MYC-expressing MCF10A; type: cell-based, human; conditions: 48 h
Method in brief: (§1)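 MCF10A parental or MYC-overexpressing cells (maintained in DMEM/F12K with 5% horse serum, EGF, cholera toxin, insulin and hydrocortisone) seeded at 40,000/well and allowed to adhere overnight. Treated with DMSO or test compound in serum-free medium for 48 h. Fixed and stained with formalin/Hoechst 33342, then imaged. Survival normalised to the DMSO control of each line set to 1; unpaired two-tailed t-test.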

parental MCF10A cells = assay: Serum-free cell survival, parental MCF10A; type: cell-based, human; conditions: 48 h
Method in brief: as §1

[9] = tested on: 231MFP breast tumor xenograft; assay: 231MFP tumor xenograft study; type: in vivo; conditions: 50 mg/kg ip once per day, started 14 days after implantation, SCID mice
Method in brief: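 Female C.B17 SCID mice (6–8 weeks) received 1 × 10⁶ 231MFP cells subcutaneously in the flank, suspended in serum-free medium. From 2 weeks after implantation, vehicle (18:1:1 PBS/ethanol/PEG40) or 50 mg/kg test compound was given ip once daily. Tumour size measured weekly by calipers; unpaired two-tailed t-test.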

MIZ1 or ZBTB17 = assay: MIZ1/ZBTB17 level with EN4 treatment; type: cell-based; conditions: Fig. S3f

Sequence of purified recombinant human MYC/MAX complex (P01106 16-454, one chain of several): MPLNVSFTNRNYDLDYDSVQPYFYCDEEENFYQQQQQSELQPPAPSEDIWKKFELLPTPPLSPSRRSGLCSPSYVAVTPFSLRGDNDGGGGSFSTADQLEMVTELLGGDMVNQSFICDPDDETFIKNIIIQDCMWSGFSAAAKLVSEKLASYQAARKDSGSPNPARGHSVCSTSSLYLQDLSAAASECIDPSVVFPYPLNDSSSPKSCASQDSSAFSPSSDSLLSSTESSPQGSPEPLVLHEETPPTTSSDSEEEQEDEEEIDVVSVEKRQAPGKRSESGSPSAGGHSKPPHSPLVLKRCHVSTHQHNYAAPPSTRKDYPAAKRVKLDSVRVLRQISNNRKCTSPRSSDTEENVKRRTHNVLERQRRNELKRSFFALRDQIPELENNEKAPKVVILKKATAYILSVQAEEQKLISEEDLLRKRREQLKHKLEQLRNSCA
Sequence of pure human MYC protein (P01106 16-454): as the sequence (P01106 16-454, one chain of several) above
Sequence of MAX (P01106 16-454 partner limits assumed): as the sequence (P01106 16-454, one chain of several) above
Sequence of MAX (P61244 whole entry): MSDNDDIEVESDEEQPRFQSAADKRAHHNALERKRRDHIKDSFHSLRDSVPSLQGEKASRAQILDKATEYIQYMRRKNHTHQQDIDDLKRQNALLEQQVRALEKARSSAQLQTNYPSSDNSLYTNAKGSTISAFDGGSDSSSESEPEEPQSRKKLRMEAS
Sequence of endogenous c-MYC (P01106 16-454): as the sequence (P01106 16-454, one chain of several) above
Sequence of MYC (P01106 16-454): as the sequence (P01106 16-454, one chain of several) above
Sequence of pure human c-JUN protein (P05412 whole entry): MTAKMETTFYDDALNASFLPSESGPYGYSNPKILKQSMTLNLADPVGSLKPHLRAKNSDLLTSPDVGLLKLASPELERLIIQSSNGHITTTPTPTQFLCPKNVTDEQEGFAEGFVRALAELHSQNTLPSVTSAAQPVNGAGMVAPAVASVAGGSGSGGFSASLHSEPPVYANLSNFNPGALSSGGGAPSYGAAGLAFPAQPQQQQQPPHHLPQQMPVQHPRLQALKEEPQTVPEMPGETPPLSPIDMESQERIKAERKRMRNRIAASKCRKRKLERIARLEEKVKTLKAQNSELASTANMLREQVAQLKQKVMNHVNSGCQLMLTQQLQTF
Sequence of C171Y mutant MYC protein (with MAX) (P01106 16-454 C186Y): as the sequence (P01106 16-454, one chain of several) above, with C171Y counted along it
Sequence of pure human MYC C171Y mutant protein (P01106 16-454 C186Y): as the sequence (P01106 16-454, one chain of several) above, with C171Y counted along it

SMILES: CCOc1ccc(Oc2ccccc2NC(=O)c2ccc(CNC(=O)CCl)cc2)cc1 [EN4–3, 4-((2-chloroacetamido)methyl)-N-(2-(4-ethoxyphenoxy)phenyl)benzamide]
activity in MYC luciferase reporter assay ([1]; HEK293T): loss of activity

EC50 ([1]; Homo sapiens, HEK-293T, read-out: EC50 in MYC luciferase reporter assay): 1.4 µM
enrichment of endogenous c-MYC versus vehicle (endogenous c-MYC): significantly enriched endogenous c-MYC
SMILES: C#Cc1ccc(Oc2ccc(OCC)cc2)c(NC(=O)c2ccc(CNC(=O)C=C)cc2)c1 [EN4-alkyne-4, 4-(acrylamidomethyl)-N-(2-(4-ethoxyphenoxy)-5-ethynylphenyl)benzamide]

SMILES: CCOc1ccc(Oc2ccccc2NC(=O)c2ccc(CNC(=O)CC)cc2)cc1 [EN4–18, N-(2-(4-ethoxyphenoxy)phenyl)-4-(propionamidomethyl)benzamide]
inhibition of MYC/MAX DNA binding in vitro ([2]; Fig. S4): significantly inhibits MYC/MAX DNA binding
activity in MYC luciferase reporter assay ([1]; HEK293T): inhibited MYC luciferase reporter activity

probe labeling of C171Y mutant MYC compared to wild-type [3]: labeling was not observed
SMILES: C#CCOc1ccc(NC(=O)c2ccc(CNC(=O)C=C)cc2)c(Oc2ccc(OCC)cc2)c1 [EN4-alkyne-2, 4-(acrylamidomethyl)-N-(2-(4-ethoxyphenoxy)-4-(prop-2-yn-1-yloxy)phenyl) benzamide]

SMILES: CCOc1ccc(Oc2ccccc2NC(=O)c2ccc(CNC(=O)/C=C/C(F)(F)F)cc2)cc1 [EN4–6, (E)-N-(2-(4-ethoxyphenoxy)phenyl)-4-((4,4,4-trifluorobut-2-enamido)methyl) benzamide]
activity in MYC luciferase reporter assay ([1]; HEK293T): loss of activity

SMILES: C=CC(=O)NCc1ccc(C(=O)Nc2ccccc2Oc2ccc(OCC)cc2)cc1 [EN4]
IC50 ([2]; read-out: 50 % inhibitory concentration (IC50) for MYC/MAX binding to the E-box response element DNA consensus sequence, dose-response, Fig. 1d, pre-incubated with MYC 30 min before MAX): 6.7 µM
inhibition of MYC/MAX DNA binding with C171Y mutant compared to wild-type MYC [4]: significantly attenuated
inhibition of MYC transcriptional activity in covalent ligand screen ([1]; 50 μM, 24 h, HEK293T, Fig. 1b): strongest inhibition
MYC inhibitory effect in cells expressing C171Y FLAG-MYC compared to WT FLAG-MYC (C171Y FLAG-MYC): significantly attenuated
inhibition of MYC luciferase reporter activity upon JUN knockdown compared to control cells [5]: comparable inhibitory effects
competition of EN4-alkyne-2 labeling of pure MYC (pure human MYC protein): displaced the labeling of EN4-alkyne-2
MYC thermal stability (MYC): significantly reduced MYC thermal stability
MAX thermal stability (MAX): reduced the thermal stability
competition against IA-rhodamine labeling of pure JUN (pure human c-JUN protein): competition of EN4 against labeling of pure JUN protein
expression of direct MYC target genes and MYC-regulated gene targets (MYC target genes): significantly downregulated
MYC protein levels [6]: substantially reduced
protein levels of CDK2 and CDC25A [6]: significantly lowered
inhibition of proliferation [7]: > 90%
cell survival of MYC-transformed MCF10A cells [8]: impaired the cell survival
cell survival of parental MCF10A cells (parental MCF10A cells): but not parental MCF10A cells
tumor growth in vivo [9]: significantly attenuated tumor growth
level of MYC binding partner MIZ1 or ZBTB17 (MIZ1 or ZBTB17): upregulation
